NPY2 pot ag = potentiates or activates human NPY-Y2 receptor; P49146; cells expressing NPY-Y2, potentiator/agonist read-out; activation, % at 3.6 µM; 220,000 compounds, 0.45% hits; AID 1359; in the data active = activation above about 27%;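 also: cells stimulated with NPY near EC25 plus isoproterenol at EC100; 0% = vehicle plus submaximal agonist and 100% = vehicle plus saturating agonist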
NPY1 pot ag = human NPY-Y1 potentiation or agonism, primary screen. P25929. NPY-Y1 expressing cells, potentiator/agonist activation. activation, % at 3.6 µM. 220,000 compounds, 0.37% hits. AID 1304; in the data active = activation above about 33%, passing the limit was not always enough;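 also: cells stimulated with NPY at EC10 then isoproterenol at EC100; 0% = low agonist plus stimulus and 100% = saturating agonist plus stimulus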
Target sequence (P25929 whole entry, looked up): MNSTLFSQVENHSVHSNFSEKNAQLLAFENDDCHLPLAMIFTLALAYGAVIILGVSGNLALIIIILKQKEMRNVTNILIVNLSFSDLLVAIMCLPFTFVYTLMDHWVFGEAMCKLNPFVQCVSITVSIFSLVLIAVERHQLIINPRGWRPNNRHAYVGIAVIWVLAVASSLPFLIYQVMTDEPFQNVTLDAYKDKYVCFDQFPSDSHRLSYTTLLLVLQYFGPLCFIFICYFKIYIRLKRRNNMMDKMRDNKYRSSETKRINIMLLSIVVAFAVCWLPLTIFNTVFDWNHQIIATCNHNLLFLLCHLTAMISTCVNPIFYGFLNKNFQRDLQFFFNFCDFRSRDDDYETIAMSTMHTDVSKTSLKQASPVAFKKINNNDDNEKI
NPY Y1 blocker = NPY-Y1 (human) receptor antagonism; AID 1040; P25929; 200,000 compounds, 1% hits; inhibition, % at 3.6 µM; HEK293-CNG Y1 cells, membrane potential fluorescence; NPY at EC95, then isoproterenol;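 active = inhibition above the campaign mean inhibition of all tested compounds plus 3 SD, cut at about 20% in these data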;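 also: 0% = DMSO wells given NPY plus isoproterenol and 100% = isoproterenol alone without NPY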
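System: HEK293 cells with Y1 receptor plus CNG channel / Probe or stimulus: NPY 25 nM then isoproterenol 1 µM plus Ro 20-1724 25 µM / Compound: one concentration, 3.6 µM, in 0.4% DMSO / Schedule: compound incubation 1 h at room temperature, readout 45 min post-stimulation / Measured by: membrane potential fluorescence / Read-out: % inhibition of NPY effect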
NPY-Y2 antag = blocks the human neuropeptide Y Y2 receptor. NPY-Y2 expressing cells, antagonist mode. inhibition, % at 2.7 µM. AID 793. P49146. 140,000 compounds, 0.99% hits; in the data active = inhibition above about 17%;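 also: 0% = vehicle with agonist challenge and 100% = reference antagonist with challenge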
NPY-Y2 confirm = confirmation of human NPY-Y2 receptor potentiators or agonists. shares compounds with NPY2 pot ag. cell-based NPY-Y2 potentiator/agonist assay. activation, % at 3.6 µM. 450 compounds, 20% hits. AID 1539; in the data active = activation above about 33%
NPY-Y1 counter = counter-screen for NPY-Y2 potentiators or agonists: NPY-Y1 potentiators or agonists. shares compounds with NPY2 pot ag. Y1 HEK293-CNG cells, membrane potential fluorescence. activation, % at 3.6 µM. 450 compounds, 20% hits. AID 1651; in the data active = activation above about 45%;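 also: cells stimulated with submaximal NPY then isoproterenol with phosphodiesterase inhibitor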
NPY-Y1 agonist 2 = human NPY-Y1 agonism as NPY-Y2 potentiator counter-screen; shares compounds with NPY2 pot ag; HEK293 Y1-CNGC, membrane potential fluorescence; activation, % at 3.6 µM; 450 compounds, 37% hits; AID 1702;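 active = activation above the mean of DMSO-only control wells plus 3 SD, cut at about 18% in these data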;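 also: cells stimulated with 1 µM isoproterenol plus the PDE inhibitor Ro 20-1724; 0% = isoproterenol with DMSO and no NPY and 100% = 40 nM NPY; Y1 agonists lower the membrane potential dye signal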
CNGC inhibitor = counter-screen for NPY-Y2 potentiators: inhibitors of CNG channel activity | inhibition, % at 3.6 µM | shares compounds with NPY2 pot ag | HEK293-CNG parental, isoproterenol cAMP, membrane potential fluorescence | 450 compounds, 32% hits;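 active = inhibition above the control-well mean plus 3 SD of those wells, cut at about 22% in these data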;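 also: 0% = DMSO with isoproterenol and 100% = DMSO without isoproterenol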
NPY-Y2 ag 2 = NPY-Y2 agonism, counter-screen for Y2 potentiators | shares compounds with NPY2 pot ag | activation, % at 3.6 µM | 450 compounds, 56% hits | HEK293 Y2/CNGC cells, membrane potential fluorescence, agonist mode;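 active = activation above the mean of solvent-only control wells plus 3 SD, cut at about 10% in these data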;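 also: cells stimulated by isoproterenol with no NPY added so direct agonism is tested; 0% = DMSO with isoproterenol alone and 100% = NPY at EC100 plus isoproterenol; agonism lowers probe fluorescence through less cAMP and CNG channel opening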
An asterisk follows results filed as active; . = not tested or not shown. In the library only some 1.8% were active in any assay of this set; here they are far more common.

SMILES	NPY2 pot ag	NPY1 pot ag	NPY Y1 blocker	NPY-Y2 antag	NPY-Y2 confirm	NPY-Y1 counter	NPY-Y1 agonist 2	CNGC inhibitor	NPY-Y2 ag 2
Cc1cc2c(cc1C)N(C(=O)CSC1=NCCS1)C(C)(C)c1ssc(=S)c1-2	42*	28	-9	-5	23	29	24*	11	29*
Cc1[nH][nH]c(=O)c1C(c1ccccc1[N+](=O)[O-])C(C#N)C#N (centres undefined)	12	0	4	.	.	.	.	.	.
O=C(NC1CCCC1)C(c1ccsc1)N(C(=O)Cc1cccs1)c1ccccc1 (centres undefined)	2	1	4	1	.	.	.	.	.
C/C(=N/NC(=O)c1cccs1)c1cccs1	-2	4	.	.	.	.	.	.	.
COC(=O)c1ccc(Cl)c(NC(=O)CN(c2ccccc2)S(=O)(=O)c2ccc(OC)cc2)c1	-15	-28	1	1	.	.	.	.	.
COc1cc(CO)cc(Br)c1OCC(=O)Nc1cccc2ccccc12	-1	3	2	.	.	.	.	.	.
Cc1ccc(C)c(Nc2nc(N)c3ccccc3n2)c1	36*	21	0	.	64*	82*	44*	58*	55*
CCc1cccc(NC(=O)c2cc(OC)c(OC)c(OC)c2)c1	61*	-10	3	.	-7	-8	-20	-2	-1
COc1ccc(C(=O)NC(=S)Nc2cccc(NC(=O)c3ccco3)c2)cc1[N+](=O)[O-]	-13	-3	11	0	.	.	.	.	.
CC(C)(C)c1ccc(CN(Cc2ccccc2)C(c2ccccn2)c2nnnn2C(C)(C)C)cc1 (centres undefined)	-10	3	0	1	.	.	.	.	.
Cc1cccc2sc(NC(=O)C3CCN(S(=O)(=O)c4cc([N+](=O)[O-])ccc4Cl)CC3)nc12	40*	28	-5	-1	29	22	24*	18	41*
OC1(c2ccc(F)cc2)CSC(=Nc2cccnc2)N1Cc1ccco1 (centres undefined)	34*	26	-11	.	7	19	5	-2	7
COc1ccc2nc(NC(=O)c3sc4nc(C)cc(C)c4c3N)sc2c1	5	20	.	.	.	.	.	.	.
Oc1ccc(-c2n[nH]c(C(F)(F)F)c2-c2ccccc2)c(O)c1	53*	14	-3	.	17	-4	-13	4	15*
Cc1ccc(-c2csc(N(CCc3ccccc3)C(=O)COc3ccccc3)n2)cc1	-6	-16	-1	1	.	.	.	.	.
Cc1cc(C)c2sc(N(CCCN(C)C)C(=O)c3ccc(Br)s3)nc2c1	37*	15	15	.	74*	88*	67*	75*	81*
O=C(O)C1CCCN1c1nc(C(F)(F)F)nc2ccccc12 (centres undefined)	75*	6	4	.	-3	-11	-14	-12	4
O=S(=O)(c1cnc(Cl)c(Cl)c1)N1CCc2ccccc21	42*	31	.	.	21	17	11	32*	23*
CCN(CC)S(=O)(=O)c1ccc(/C=C/C(=O)OCC#N)cc1	2	7	-5	.	.	.	.	.	.
O=C(CSc1nnc(-c2cccnc2)n1Cc1ccco1)Nc1nc(-c2ccc(F)cc2)cs1	-7	11	-3	2	.	.	.	.	.
Cc1ccc(/C=N/NC(=O)CNC(=O)c2ccc(S(=O)(=O)N3CCCC3)cc2)o1	84*	28	-2	.	-4	-1	-11	0	-6
Cc1c(-c2cccc(NC(=O)c3cccs3)c2)nc2ncccn12	-6	-7	1	2	.	.	.	.	.
Cc1ccc(C)c(OCC(O)CN2CCC(C)CC2)c1C (centres undefined)	-3	-4	5	5	.	.	.	.	.
Cc1cc(NC(=O)c2ccccc2F)n(-c2nc3ccccc3[nH]2)n1	91*	20	1	1	-1	-4	-3	5	1
CC(C)(C)[C@H]1C=C(C(=O)N2CCN(Cc3ccc4c(c3)OCO4)CC2)O[C@@H](OCc2ccc(CO)cc2)C1	-19	-8	4	.	.	.	.	.	.
CC(C)(C)n1nnnc1C(c1cccc(C#N)c1)N1CCCc2ccccc21 (centres undefined)	27*	14	16	6	4	1	-1	7	10
CCOC(=O)N1CCN(CC(O)COCC2=CCC3CC2C3(C)C)CC1 (centres undefined)	43*	17	-5	2	7	15	15	-1	-1

Compound activity from PubChem.
